Series [1] deals with Mus musculus. The series is described as follows: (§1) Effect on pentobarbitol anesthesia (antagonist activity) in mice by intravenous (iv) administration relative to TRH. In kind it is functional. The method in brief: (§2)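 Mouse CNS assay run by the method of an earlier report. Potency ratio to TRH derived from dose-response data by parallel line assay.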
The subject of series [2] is Mus musculus. Briefly: (§3) Effect on reserpine-induced hypothermia (antagonist activity) in mice by intraperitoneal (ip) administration relative to TRH. In kind it is functional. The method in brief: as §2
Series [3] has as its system Mus musculus. The series is described as follows: Evaluated for the effect on spontaneous locomotor activity in mice by intraperitoneal (ip) administration relative to TRH.
The subject of series [4] is Mus musculus. Briefly: Toxicity and mortality indicates the number of dead animals / number of animals used at the compound dose of 500 mg/kg by administering intravenously (iv) in 3 mice. In kind it is functional. In outline: (§4)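 Acute toxicity in male Std/ddY mice (26-28 g), three to 10 per group. Compound dissolved in physiological saline and given as a single iv dose of 500 mg/kg. Animals observed for 1 week at 23-24 °C. Mortality recorded as dead/used.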

The subject of series [5] is Rattus norvegicus. Briefly: The thyrotropin (TSH) releasing activity was measured as serum TSH at 0.5 ug/rat dose (i.v.). In kind it is functional, organism-based. In outline: (§5)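 TSH release test in rats run as in the authors' earlier paper. Peptide given iv as μg/rat doses, 4–7 rats per group with a control group. Serum TSH reported in μg/100 mL as mean ± SE. Potency ratio versus TRH from parallel-line analysis of dose-response curves. Groups compared with control by two-tailed Student's t test.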

Series [6] concerns Rattus norvegicus. Briefly: The thyrotropin (TSH) releasing activity was measured as serum TSH at 0.03125 ug/rat dose (i.v.). In kind it is functional, organism-based. In outline:
as §5

Series [7] can be described thus: Evaluated for the potency ratio from the dose-response curve of TRH and compound by the parallel line assay method. In kind it is functional. The method in brief: as §5
Series [8] concerns Rattus norvegicus. The series is described as follows: The thyrotropin (TSH) releasing activity was measured as serum TSH at 0.125 ug/rat dose (i.v.). In kind it is functional, organism-based. In outline:
as §5

Series [9] deals with Mus musculus. The series is described as follows: Toxicity and mortality indicates the number of dead animals / number of animals used at dose of 500 mg/kg by administering intravenously (iv) in 3 mice. In kind it is organism-based. Also noted: dose 500 mg/kg, route intravenous. The settings on record: in vivo. In outline: as §4
In series [10] the test system is Mus musculus. The series is described as follows: Evaluated for the effect on spontaneous locomotor activity in mice by intraperitoneal (ip) administration relative to TRH. The source holds these as a separate data set.
Series [11] deals with Mus musculus. Briefly: Effect on reserpine-induced hypothermia (antagonist activity) in mice by intraperitoneal (ip) administration relative to TRH; Nonactive. In kind it is functional. The method in brief:
as §2

The test system of series [12] is Mus musculus. Briefly: Toxicity and mortality indicates the number of dead animals / number of animals used at the compound dose of 500 mg/kg by administering intravenously (iv) in mice. In kind it is organism-based. More on the design: dose 500 mg/kg, route intravenous. The settings on record: in vivo. The method in brief: as §4
The subject of series [13] is Mus musculus. Briefly: Effect on pentobarbitol anesthesia (antagonist activity) in mice by intravenous (iv) administration relative to TRHC; Not active. In kind it is functional, organism-based. In outline:
(§6)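 Mouse CNS tests followed methods from the authors' earlier paper. The potency ratio versus TRH comes from dose-response data for the test compound and TRH using the parallel line assay method.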

Series [14] relates to Mus musculus. The series is described as §3. In kind it is functional, organism-based. The method in brief: as §6
Series [15] relates to Mus musculus. The series is described as follows: Evaluated for the effect on spontaneous locomotor activity in mice by intraperitoneal (ip) administration relative to TRHV; Not active.
Series [16] has as its system Mus musculus. Described as §1. In kind it is functional, organism-based. The method in brief: as §6

Calls of active or inactive are those of the source. The calls are words filed in the database; no cut-off is given here.

For `CC(C)N1C(=O)C[C@@H](C(=O)N[C@@H](Cc2c[nH]cn2)C(=O)N2CCC[C@H]2C(N)=O)NC1=O`, the Activity with Mus musculus [1] was 1.9; in the series on Mus musculus [2] it was 11.5; in the series on Mus musculus [3], 5.
Turning to `CN1C(=O)C[C@@H](C(=O)N[C@@H](Cc2c[nH]cn2)C(=O)N2CCC[C@H]2C(N)=O)NC1=O`, the Activity in the series with Mus musculus [1] amounted to 28.1; in the series on Mus musculus [2], 89.4; with Mus musculus [3], 60.6. Further, the Mortality in the series on Mus musculus [4] was 0.
Regarding `CN1C(=O)C[C@@H](C(=O)N[C@@H](Cc2c[nH]cn2)C(=O)N2CCC[C@H]2C(N)=O)N(C)C1=O`, the Activity with Mus musculus [1] is reported as 1.2; in the series on Mus musculus [2], 0.5; with Mus musculus [3] it was 0.4.
`NC(=O)[C@@H]1CCCN1C(=O)[C@H](Cc1c[nH]cn1)NC(=O)[C@@H]1CCC(=O)N1`: the Serum TSH in the series with Rattus norvegicus [5] was 351 µg 100ml-1; with Rattus norvegicus [6], 59.1 µg 100ml-1; in the series with Rattus norvegicus [8] it was 115 µg 100ml-1. Besides, the Ratio in [7] came out at 1.
As to `NC(=O)[C@@H]1CCCN1C(=O)[C@H](Cc1c[nH]cn1)NC(=O)[C@@H]1CC(=O)N(CC(=O)O)C(=O)N1`, the Activity in the series with Mus musculus [1] and in the series on Mus musculus [2] was 0.1 each time. Further, the Mortality in the series on Mus musculus [9] is reported as 0. Besides, the result with Mus musculus [10] was inactive.
Consider `CCCCN1C(=O)C[C@@H](C(=O)N[C@@H](Cc2c[nH]cn2)C(=O)N2CCC[C@H]2C(N)=O)NC1=O`, for which the Activity is given as 0.8 in the series on Mus musculus [1], 1.8 with Mus musculus [2] and 1.2 in the series on Mus musculus [3].
With `CCCN1C(=O)C[C@@H](C(=O)N[C@@H](Cc2c[nH]cn2)C(=O)N2CCC[C@H]2C(N)=O)NC1=O`, the Activity in the series on Mus musculus [3] is listed as 0.7.
Consider `CNC(=O)[C@H]1CCCN1C(=O)[C@@H](Cc1c[nH]cn1)NC(=O)[C@@H]1CC(=O)N(C)C(=O)N1`, for which the Activity came out at 0.6 in the series with Mus musculus [1], 0.9 in the series on Mus musculus [11] and 0.4 in the series on Mus musculus [3]. The compound also displayed a Mortality with Mus musculus [9] of 0.
In the series with Mus musculus [1], `CCCCCN1C(=O)C[C@@H](C(=O)N[C@@H](Cc2c[nH]cn2)C(=O)N2CCC[C@H]2C(N)=O)NC1=O` came in with an Activity of 0.4.
As for `NC(=O)[C@@H]1CCCN1C(=O)[C@H](Cc1c[nH]cn1)NC(=O)[C@@H]1CC(=O)N(Cc2ccccc2)C(=O)N1`, the results for the Activity in the series on Mus musculus [1], in the series with Mus musculus [2] and in the series with Mus musculus [3] were 1.4, 6.8 and 2.3, respectively.
Compound `CC(=O)O.CCCCCCCCCCCCCCCCCCN1C(=O)C[C@@H](C(=O)N[C@@H](Cc2c[nH]cn2)C(=O)N2CCC[C@H]2C(N)=O)NC1=O` came in with a Mortality in the series with Mus musculus [12] of 1.
For `NC(=O)[C@@H]1CCCN1C(=O)[C@H](Cc1c[nH]cn1)NC(=O)C1CC(=O)N(CCOCc2ccccc2)C(=O)N1` (mixture of isomers), the Activity came to 0.4 in the series on Mus musculus [1] and 1.1 with Mus musculus [2]. This compound gave a Mortality in the series with Mus musculus [9] of 0. Besides, the result in the series with Mus musculus [10] was inactive.
In the case of `CN1C(=O)C[C@@H](C(=O)N[C@H](Cc2c[nH]cn2)C(=O)N2CCC[C@@H]2C(=O)OCc2ccccc2)NC1=O.Cl`, the outcome with Mus musculus [13], with Mus musculus [14] and with Mus musculus [15] was inactive. Also, the Mortality in the series with Mus musculus [9] was determined as 3.
Consider `C=CCN1C(=O)C[C@@H](C(=O)N[C@@H](Cc2c[nH]cn2)C(=O)N2CCC[C@H]2C(N)=O)NC1=O`, for which the Activity in the series with Mus musculus [1] is 4.4; with Mus musculus [2] it was 4.7; in the series with Mus musculus [3] it was 5.7.
On to `CN1C(=O)C[C@@H](C(=O)N[C@@H](Cc2c[nH]cn2)C(=O)N2CCC[C@@H]2C(N)=O)NC1=O`, for which the outcome in the series on Mus musculus [16], in the series on Mus musculus [14] and in the series with Mus musculus [10] was inactive. This compound gave a Mortality in the series with Mus musculus [9] of 0.
Take `NC(=O)[C@@H]1CCCN1C(=O)[C@H](Cc1c[nH]cn1)NC(=O)C1CC(=O)N(CCO)C(=O)N1` (mixture of isomers): the result in the series on Mus musculus [16], in the series on Mus musculus [14] and with Mus musculus [10] was inactive. Besides, the Mortality in the series on Mus musculus [9] was 0.
`NC(=O)[C@@H]1CCCN1C(=O)[C@H](Cc1c[nH]cn1)NC(=O)C1=NC(=O)NC(=O)C1`: the Activity with Mus musculus [1] came to 1.3; in the series on Mus musculus [2] it was 5.5; in the series with Mus musculus [3], 3.1. In the series with Mus musculus [9], this compound showed a Mortality of 0.
For `CCCCN1C(=O)CC(C(=O)N[C@@H](Cc2c[nH]cn2)C(=O)N2CCC[C@H]2C(N)=O)N(C)C1=O` (stereo partly drawn), the result in the series on Mus musculus [16], in the series on Mus musculus [14] and in the series with Mus musculus [10] was inactive. Moreover, the Mortality in the series with Mus musculus [9] was 0.
In the series with Mus musculus [1], `Cn1c(=O)cc(C(=O)N[C@@H](Cc2c[nH]cn2)C(=O)N2CCC[C@@H]2C(N)=O)[nH]c1=O` yielded an Activity of 0.4. For the same compound, the outcome with Mus musculus [14] and with Mus musculus [10] was inactive. Besides, in the series with Mus musculus [9], the Mortality is 0.
In the case of `NC(=O)[C@@H]1CCCN1C(=O)[C@H](Cc1c[nH]cn1)NC(=O)[C@@H]1CC(=O)N(CCF)C(=O)N1`, the figures for the Activity with Mus musculus [1], with Mus musculus [2] and in the series with Mus musculus [3] were 1.2, 4.1 and 0.9, respectively.
For `CCC[C@H](NC(=O)[C@@H]1CC(=O)N(C)C(=O)N1)C(=O)N1CCC[C@@H]1C(N)=O`, the outcome with Mus musculus [16], with Mus musculus [14] and in the series on Mus musculus [10] was inactive. Also, the Mortality in the series on Mus musculus [9] came out at 0.
Regarding `CN1C(=O)C[C@@H](C(=O)N[C@H](Cc2c[nH]cn2)C(=O)OCc2ccccc2)NC1=O`, the result in the series on Mus musculus [16], in the series with Mus musculus [14] and in the series with Mus musculus [10] was inactive. Further, in the series with Mus musculus [9], the Mortality is reported as 0.

The values are drawn from ChEMBL document CHEMBL1125135, “Synthesis and central nervous system actions of thyrotropin-releasing hormone analogues containing a dihydroorotic acid moiety” (J Med Chem, 1990).
